Laboratory results from ChEMBL document CHEMBL1138351, “Small, potent, and selective diaryl phosphonate inhibitors for urokinase-type plasminogen activator with in vivo antimetastatic properties” (J Med Chem, 2007).

Legend:
Rattus norvegicus [1] = test: Toxicity in Brown Norwegian rat bearing BN472 tumor assessed as decrease in liver weight at 0.1 mg/kg, ip administered once daily after 4 days of tumor transplantation for 17 to 18 days relative to control; assay type: organism-based; parameters: dose 0.1 mg/kg, route intraperitoneal; scale not given: the % may be the effect or the level left; settings: in vivo
How it was run: (§1)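 Orthotopic BN472 breast tumour model in rats. Daily i.p. dosing at 0.1 or 1 mg/kg started on day 4 and ran 17–18 days, with vehicle-only i.p. controls. Side effects were assessed from body weight and the weights of several organs, compared with controls.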

Plasminogen [2] = biological target: Plasminogen (Rattus norvegicus, UniProt Q01177); test: Inhibition of rat plasmin
[3] = Antimetastatic activity against Brown Norwegian rat bearing BN472 tumor assessed as decrease in number of lung foci at 0.1 mg/kg, ip administered once daily after 4 days of tumor transplantation for 17 to 18 days relative to control; assay type: functional; parameters: scale not given: the % may be the effect or the level left; settings: route intraperitoneal
How it was run: (§2)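 BN472 breast tumours implanted orthotopically in rats and left to grow three days. From day 4, compounds were given i.p. daily for 17–18 days at 0.1 or 1 mg/kg. Controls received vehicle i.p. only. Lung foci were counted and axillary lymph nodes weighed at the end of treatment. Groups were compared with control at an unadjusted significance level of P 0.05.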

Rattus norvegicus [4] = test: Toxicity in Brown Norwegian rat bearing BN472 tumor assessed as increase in uterus weight at 0.1 mg/kg, ip administered once daily after 4 days of tumor transplantation for 17 to 18 days relative to control; assay type: organism-based; parameters: dose 0.1 mg/kg, route intraperitoneal; settings: in vivo; how it was run: as §1
Prothrombin [5] = biological target: Prothrombin (Mus musculus, UniProt P19221); test: Inhibition of mouse thrombin
[6] = Chemical stability assessed as half life of hydrolysis at pH 8.8; assay type: physicochemical; settings: buffer
[7] = biological target: Urokinase-type plasminogen activator (Rattus norvegicus, UniProt P29598); test: Inhibition of rat uPA
[8] = Antitumor activity against Brown Norwegian rat bearing BN472 tumor assessed as reduction of tumor size at 1 mg/kg, ip administered once daily after 4 days of tumor transplantation for 17 to 18 days relative to control; assay type: functional; parameters: scale not given: the % may be the effect or the level left; settings: route intraperitoneal
How it was run: (§3)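 Rats bearing orthotopic BN472 breast tumours (grown three days) were dosed i.p. daily from day 4 for 17–18 days at 0.1 or 1 mg/kg. Vehicle-only i.p. controls were included. Tumour size and tumour weight were measured at the end of the treatment period and compared with controls.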

[9] = biological target: Urokinase-type plasminogen activator (Mus musculus, UniProt P06869); test: Inhibition of mouse uPA
[10] = Distribution coefficient, log D in octanol and phosphate buffer saline at pH 7.4; assay type: physicochemical; settings: octanol/phosphate buffered saline
How it was run: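 A 10 mM DMSO stock was added to a 1:1 octanol/PBS pH 7.4 mixture. Measured in duplicate.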

[11] = biological target: Urokinase-type plasminogen activator (Homo sapiens, UniProt P00749)
Coagulation factor X = Coagulation factor X (Homo sapiens, UniProt P00742); test: Inhibition of factor 10a
How it was run: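 Human factor Xa (FX activated with Russell's viper venom) at about 5 mU was preincubated with inhibitor (0–250 µM final) for 15 min at 37 °C. […] IC50 came from a four-parameter logistic fit.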

Rattus norvegicus [12] = test: (§4) Toxicity in Brown Norwegian rat bearing BN472 tumor assessed as decrease in adrenal weight at 0.1 mg/kg, ip administered once daily after 4 days of tumor transplantation for 17 to 18 days relative to control; assay type: organism-based; parameters: dose 0.1 mg/kg, route intraperitoneal; scale not given: the % may be the effect or the level left; settings: in vivo; how it was run: as §1
[13] = Chemical stability assessed as half life of hydrolysis at pH 4; assay type: physicochemical; settings: buffer
Rattus norvegicus [14] = test: Toxicity in Brown Norwegian rat bearing BN472 tumor assessed as increase in uterus weight at 1 mg/kg, ip administered once daily after 4 days of tumor transplantation for 17 to 18 days relative to control; assay type: organism-based; parameters: dose 1 mg/kg, route intraperitoneal; settings: in vivo; how it was run: as §1
[15] = Chemical stability assessed as half life of hydrolysis at pH 1; assay type: physicochemical; settings: buffer
Prothrombin [16] = biological target: Prothrombin (Homo sapiens, UniProt P00734); test: Inhibition of human thrombin
How it was run: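 Human plasma thrombin was assayed at 37 °C in Tris pH 8.3. […] Initial rate was read at 405 nm, in duplicate. IC50 was obtained from a four-parameter logistic fit.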

Rattus norvegicus [17] = test: Toxicity in Brown Norwegian rat bearing BN472 tumor assessed as increase in lung weight at 1 mg/kg, ip administered once daily after 4 days of tumor transplantation for 17 to 18 days relative to control; assay type: organism-based; parameters: dose 1 mg/kg, route intraperitoneal; settings: in vivo; how it was run: as §1
Rattus norvegicus [18] = test: Toxicity in Brown Norwegian rat bearing BN472 tumor assessed as effect on body weight at 0.1 mg/kg, ip administered once daily after 4 days of tumor transplantation for 17 to 18 days relative to control; assay type: organism-based; parameters: dose 0.1 mg/kg, route intraperitoneal; settings: in vivo; how it was run: as §1
[19] = Chemical stability assessed as half life of hydrolysis at pH 7.4; assay type: physicochemical; settings: buffer
[20] = Antimetastatic activity against Brown Norwegian rat bearing BN472 tumor assessed as reduction of interpectoral lymph node weight at 1 mg/kg, ip administered once daily after 4 days of tumor transplantation for 17 to 18 days relative to control; assay type: functional; parameters: scale not given: the % may be the effect or the level left; settings: route intraperitoneal
Prothrombin [21] = biological target: Prothrombin (Rattus norvegicus, UniProt P18292); test: Inhibition of rat thrombin
Rattus norvegicus [22] = test: Toxicity in Brown Norwegian rat bearing BN472 tumor assessed as decrease in liver weight at 1 mg/kg, ip administered once daily after 4 days of tumor transplantation for 17 to 18 days relative to control; assay type: organism-based; parameters: dose 1 mg/kg, route intraperitoneal; scale not given: the % may be the effect or the level left; settings: in vivo; how it was run: as §1
[23] = Antitumor activity aganist Brown Norwegian rat bearing BN472 tumor assessed as reduction of tumor weight at 0.1 mg/kg, ip administered once daily after 4 days of tumor transplantation for 17 to 18 days relative to control; assay type: functional; parameters: scale not given: the % may be the effect or the level left; settings: route intraperitoneal; how it was run: as §3
Plasminogen [24] = biological target: Plasminogen (Mus musculus, UniProt P20918); test: Inhibition of mouse plasmin
[25] = Antitumor activity against Brown Norwegian rat bearing BN472 tumor assessed as reduction of tumor weight at 1 mg/kg, ip administered once daily after 4 days of tumor transplantation for 17 to 18 days relative to control; assay type: functional; parameters: scale not given: the % may be the effect or the level left; settings: route intraperitoneal; how it was run: as §3
[26] = Antimetastatic activity against Brown Norwegian rat bearing BN472 tumor assessed as decrease in number of lung foci at 1 mg/kg, ip administered once daily after 4 days of tumor transplantation for 17 to 18 days relative to control; assay type: functional; parameters: scale not given: the % may be the effect or the level left; settings: route intraperitoneal; how it was run: as §2
[27] = Antimetastatic activity against Brown Norwegian rat bearing BN472 tumor assessed as reduction of axillary lymph node weight at 1 mg/kg, ip administered once daily after 4 days of tumor transplantation for 17 to 18 days relative to control; assay type: functional; parameters: scale not given: the % may be the effect or the level left; settings: route intraperitoneal; how it was run: as §2
[28] = Antimetastatic activity against Brown Norwegian rat bearing BN472 tumor assessed as reduction of axillary lymph node weight at 0.1 mg/kg, ip administered once daily after 4 days of tumor transplantation for 17 to 18 days relative to control; assay type: functional; parameters: scale not given: the % may be the effect or the level left; settings: route intraperitoneal; how it was run: as §2
Rattus norvegicus [29] = test: as §4; assay type: organism-based; parameters: dose 0.1 mg/kg, route intraperitoneal; scale not given: the % may be the effect or the level left; settings: in vivo; how it was run: as §1; remark: listed apart in the source
Rattus norvegicus [30] = test: Toxicity in Brown Norwegian rat bearing BN472 tumor assessed as decrease in spleen weight at 1 mg/kg, ip administered once daily after 4 days of tumor transplantation for 17 to 18 days relative to control; assay type: organism-based; parameters: dose 1 mg/kg, route intraperitoneal; scale not given: the % may be the effect or the level left; settings: in vivo; how it was run: as §1
Rattus norvegicus [31] = test: Toxicity in Brown Norwegian rat bearing BN472 tumor assessed as increase in lung weight at 0.1 mg/kg, ip administered once daily after 4 days of tumor transplantation for 17 to 18 days relative to control; assay type: organism-based; parameters: dose 0.1 mg/kg, route intraperitoneal; settings: in vivo; how it was run: as §1
[32] = Apparent solubility in phosphate buffered saline at pH 7.4 after 2 hrs; assay type: ADME
How it was run: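 Compounds were serially diluted from 10 mM DMSO stock into PBS pH 7.4 (2% DMSO final), giving 1–200 µM final at eight concentrations, in duplicate. Incubation was 2 h at 37 °C. Solubility was taken as the onset of increased absorbance at 620 nm.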

Sequence of Coagulation factor X (P00742 41-179 limits assumed): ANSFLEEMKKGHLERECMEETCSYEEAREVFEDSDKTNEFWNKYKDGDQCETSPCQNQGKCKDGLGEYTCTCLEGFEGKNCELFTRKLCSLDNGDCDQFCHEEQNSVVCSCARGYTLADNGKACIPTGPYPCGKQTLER
Sequence of Coagulation factor X (P00742 235-488 limits assumed): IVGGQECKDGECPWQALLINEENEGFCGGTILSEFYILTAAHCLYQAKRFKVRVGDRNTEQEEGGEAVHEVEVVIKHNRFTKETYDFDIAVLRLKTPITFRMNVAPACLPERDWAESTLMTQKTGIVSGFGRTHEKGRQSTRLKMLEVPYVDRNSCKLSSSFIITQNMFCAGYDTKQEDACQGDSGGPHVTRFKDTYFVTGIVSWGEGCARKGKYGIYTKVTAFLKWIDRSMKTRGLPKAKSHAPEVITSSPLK
Sequence of Urokinase-type plasminogen activator (Rattus norvegicus, UniProt P29598) (P29598 20-177 limits assumed): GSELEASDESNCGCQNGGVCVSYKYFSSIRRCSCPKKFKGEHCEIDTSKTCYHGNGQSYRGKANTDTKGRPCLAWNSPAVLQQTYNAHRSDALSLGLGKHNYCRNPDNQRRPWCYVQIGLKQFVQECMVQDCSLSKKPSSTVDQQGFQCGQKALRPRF
Sequence of Urokinase-type plasminogen activator (Rattus norvegicus, UniProt P29598) (P29598 179-432 limits assumed): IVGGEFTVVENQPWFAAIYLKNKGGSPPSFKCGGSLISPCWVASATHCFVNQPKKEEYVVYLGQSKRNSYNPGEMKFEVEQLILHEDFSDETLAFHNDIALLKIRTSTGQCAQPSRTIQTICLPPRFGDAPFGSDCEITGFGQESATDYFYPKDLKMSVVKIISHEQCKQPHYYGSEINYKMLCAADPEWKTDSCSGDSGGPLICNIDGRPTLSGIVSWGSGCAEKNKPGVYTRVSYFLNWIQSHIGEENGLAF
Sequence of Urokinase-type plasminogen activator (Mus musculus, UniProt P06869) (P06869 21-178 limits assumed): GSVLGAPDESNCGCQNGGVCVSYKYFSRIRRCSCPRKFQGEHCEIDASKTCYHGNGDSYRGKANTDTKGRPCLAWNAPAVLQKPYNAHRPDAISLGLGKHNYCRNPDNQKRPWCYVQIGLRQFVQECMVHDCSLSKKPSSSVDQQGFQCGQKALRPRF
Sequence of Urokinase-type plasminogen activator (Mus musculus, UniProt P06869) (P06869 180-433 limits assumed): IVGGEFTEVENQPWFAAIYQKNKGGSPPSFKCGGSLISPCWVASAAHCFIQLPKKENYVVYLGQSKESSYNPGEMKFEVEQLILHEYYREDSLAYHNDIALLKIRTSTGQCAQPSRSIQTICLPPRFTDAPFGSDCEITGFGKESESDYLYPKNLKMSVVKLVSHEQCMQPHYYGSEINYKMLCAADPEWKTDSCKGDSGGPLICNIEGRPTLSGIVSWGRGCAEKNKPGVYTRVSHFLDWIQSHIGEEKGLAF
Sequence of Plasminogen (Rattus norvegicus, UniProt Q01177) (Q01177 97-581 limits assumed): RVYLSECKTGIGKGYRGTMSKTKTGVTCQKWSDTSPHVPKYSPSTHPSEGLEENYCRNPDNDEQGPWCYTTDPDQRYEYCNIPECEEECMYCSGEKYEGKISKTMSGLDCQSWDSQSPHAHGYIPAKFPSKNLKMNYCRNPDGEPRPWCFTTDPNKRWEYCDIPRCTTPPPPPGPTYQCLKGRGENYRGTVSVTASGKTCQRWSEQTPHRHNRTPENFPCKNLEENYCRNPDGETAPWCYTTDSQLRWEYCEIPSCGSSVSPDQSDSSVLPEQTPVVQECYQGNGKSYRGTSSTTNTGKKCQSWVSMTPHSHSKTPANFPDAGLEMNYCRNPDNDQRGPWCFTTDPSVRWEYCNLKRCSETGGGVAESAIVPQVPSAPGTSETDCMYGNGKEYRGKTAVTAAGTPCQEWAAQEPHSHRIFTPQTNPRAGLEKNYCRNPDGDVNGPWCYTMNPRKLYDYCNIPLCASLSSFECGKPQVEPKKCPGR
Sequence of Plasminogen (Rattus norvegicus, UniProt Q01177) (Q01177 582-812 limits assumed): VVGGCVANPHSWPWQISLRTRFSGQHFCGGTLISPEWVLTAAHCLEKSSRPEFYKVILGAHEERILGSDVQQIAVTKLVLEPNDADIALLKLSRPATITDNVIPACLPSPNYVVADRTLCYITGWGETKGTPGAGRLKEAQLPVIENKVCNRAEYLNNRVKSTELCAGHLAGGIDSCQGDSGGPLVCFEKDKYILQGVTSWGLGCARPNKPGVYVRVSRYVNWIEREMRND
Sequence of Plasminogen (Mus musculus, UniProt P20918) (P20918 98-581 limits assumed): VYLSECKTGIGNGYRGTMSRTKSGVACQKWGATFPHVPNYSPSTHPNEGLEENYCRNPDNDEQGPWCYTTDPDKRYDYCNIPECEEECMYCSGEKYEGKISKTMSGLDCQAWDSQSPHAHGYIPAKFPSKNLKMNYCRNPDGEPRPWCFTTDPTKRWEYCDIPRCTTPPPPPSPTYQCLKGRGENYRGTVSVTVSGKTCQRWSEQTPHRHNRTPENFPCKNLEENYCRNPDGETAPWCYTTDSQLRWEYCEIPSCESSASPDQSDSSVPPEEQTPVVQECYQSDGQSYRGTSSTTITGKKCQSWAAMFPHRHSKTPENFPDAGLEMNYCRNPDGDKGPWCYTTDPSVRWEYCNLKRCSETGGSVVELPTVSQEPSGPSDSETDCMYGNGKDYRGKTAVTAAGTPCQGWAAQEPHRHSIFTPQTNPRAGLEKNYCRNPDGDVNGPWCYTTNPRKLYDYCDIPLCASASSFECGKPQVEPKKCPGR
Sequence of Plasminogen (Mus musculus, UniProt P20918) (P20918 582-812 limits assumed): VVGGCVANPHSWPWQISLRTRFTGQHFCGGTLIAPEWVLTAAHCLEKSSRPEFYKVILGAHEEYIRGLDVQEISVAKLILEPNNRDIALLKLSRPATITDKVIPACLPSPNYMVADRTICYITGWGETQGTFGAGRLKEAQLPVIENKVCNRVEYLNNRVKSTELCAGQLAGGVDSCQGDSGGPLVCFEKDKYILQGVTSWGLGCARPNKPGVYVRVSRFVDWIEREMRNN

COC(=O)NC(Cc1ccc(NC(=N)N)cc1)P(=O)(Oc1ccc(NC(C)=O)cc1)Oc1ccc(NC(C)=O)cc1 (stereo not drawn)
Activity (Rattus norvegicus [1]): 2% | IC50 (Plasminogen [2]): 2.2 µM | Activity [3]: 42% | Activity (Rattus norvegicus [4]): 16% | IC50 (Prothrombin [5]): 4.5 µM | half-life [6]: 3 h | IC50 [7]: 0.0245 µM | Activity [8]: 18% | IC50 [9]: 0.008 µM | logD [10]: -0.08 | Kapp [11]: 1e+06 M⁻¹ s⁻¹ | IC50 (Coagulation factor X): 30 µM | Activity (Rattus norvegicus [12]): 2% | half-life [13]: > 336 h | Activity (Rattus norvegicus [14]): 33% | half-life [15]: 35 h | IC50 (Prothrombin [16]): 1.13 µM | Activity (Rattus norvegicus [17]): 7% | Activity (Rattus norvegicus [18]): 163.5 g | half-life [19]: 64 h | Activity [20]: 6% | IC50 (Prothrombin [21]): 45 µM | Activity (Rattus norvegicus [22]): 8% | Activity [23]: 15% | IC50 (Plasminogen [24]): 4.8 µM | Activity [25]: 17% | Activity [26]: 70% | Activity [27]: 73% | Activity [28]: 49% | Activity (Rattus norvegicus [29]): 5% | Activity (Rattus norvegicus [30]): 10% | Activity (Rattus norvegicus [31]): 18% | solubility at 2 h [32]: > 200 µM
